Screening results: PubChem BioAssay, several laboratories
Only some compounds are listed: those with a hit (about 3.7% of all), similar ones and a draw of the others.
MDM2 E3 inh – inhibitors of human Mdm2 E3 ubiquitin ligase; Q00987; actives 0.11% (n = 210,000); signal enhancement, % at 5 µM; cell-based MDM2 ubiquitination luciferase reporter, 2 h; 0 = plate control, 100 = twice control, blank-subtracted; AID 1230;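 active = signal enhancement of 30% or more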;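 note: luminescence tracks abundance of the self-degrading MDM2-luciferase fusion protein; higher signal means inhibition of MDM2 E3 ligase activity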
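Material: Stable MDM2–luciferase fusion reporter cells | Amount: 2000 cells seeded into each well | Dosing: One concentration, 5 µM, with 0.2% DMSO | Incubation: 4 h cell settling then 2 h compound exposure, 37 °C | Measured by: Luciferase luminescence | Read-out basis: % enhancement relative to plate controls after blank subtraction | Benchmarks: Control and blank well means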
Mdm2-MdmX inh – disrupts the human Mdm2-MdmX interaction | AID 485346 | O15151+Q00987 | inhibition, % at 8 µM | actives 3% (n = 330,000) | SaOS-2 split-luciferase Mdm2/MdmX complementation, luminescence;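 active = inhibition of at least 50% at 8 µM in the primary screen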
XBP1 UPR activ – activators of adaptive arm of unfolded protein response (XBP1). AID 463104. CHO-XBP1 luciferase reporter, IRE1-XBP1 UPR activation, luminescence; percent of tunicamycin response, DMSO as zero. actives 0.33% (n = 330,000). activation, % at 20 µM;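 active = versus positive control, 20 µM dose yields 30% or more activation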;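 note: 100% = tunicamycin at 10 µg/mL and 0% = DMSO only wells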
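incubation = overnight seeding at 37 °C, 6 h compound treatment at 37 °C | assay system = CHO-XBP1 cells stably carrying IRE1-XBP1-driven luciferase reporter | input = 1000 cells per well | detection = luciferase luminescence | dosing = single point, 20 µM final compound, 1% DMSO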
Dynein transport – blocks dynein driven cargo transport along microtubules; 3617.4 mouse cells, GR-EGFP nuclear translocation imaging; test concentration mostly 20 µM; stimulated with dexamethasone, 1 µM; stronger effect = lower value; z-score, hits read low; actives 0.47% (n = 220,000);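 active = plate z-score of nuclear minus cytoplasmic receptor signal below a set negative limit, without overly bright fluorescence or cell loss, cut at about -3.5 in these data, passing the limit was not always enough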;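 note: z-score of nuclear minus cytoplasmic ring GR-EGFP intensity difference per well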
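Buffer or medium – tet-free medium with charcoal-stripped serum · Signal – automated 10x imaging of fixed Hoechst-stained cells · Also added – dexamethasone agonist, 1.0 µM final, for 30 min · Incubation – induction 48 h, compound 1 h, agonist 30 min · Read-out – GR-EGFP nuclear translocation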
CHOP UPR activ – activators of apoptotic arm of unfolded protein response (CHOP); CHO-CHOP luciferase reporter, UPR activation, luminescence; percent of tunicamycin response over DMSO baseline; activation, % at 10 µM; actives 0.34% (n = 330,000); AID 449763;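 active = at 10 µM dose, activation of 40% or more, normalized to positive control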;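 note: 100% = tunicamycin at 10 µg/mL and 0% = DMSO alone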
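System: CHO CHOP reporter cells. Amount: 500 cells per well. Buffer or medium: F12 medium, 10% FBS. Compound dosing: one dose, 10 µM in 0.5% DMSO. Incubation: 6 h compound exposure at 37 °C after overnight seeding. Technique: Steady-Glo luciferase luminescence. Benchmarks: tunicamycin and DMSO controls.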
Beta2AR agonist – agonists of human beta-2 adrenergic receptor inducing internalization; Am2.2-beta2AR cells, FAP receptor internalization, flow cytometry; response, % (concentration not given with the values); actives 0.43% (n = 340,000); AID 504454;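 active = response above a set limit, near 3 SD of response in nonfluorescent compounds, cut at about 42% in these data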
Mdm2-MdmX conf – confirmation of human Mdm2/MdmX interaction inhibitors | shares compounds with Mdm2-MdmX inh | Mdm2-MdmX binding, luminescent assay | inhibition, % at 8 µM | actives 55% (n = 10,000) | AID 489028; in the data active = inhibition above about 40%
FLuc counter – inhibits full-length luciferase, flagging false Mdm2/MdmX hits; shares compounds with Mdm2-MdmX inh; SaOS-2 full-length luciferase counterscreen, luminescence; inhibition, % at 8 µM; actives 77% (n = 6,200);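 active = mean inhibition at 8 µM reaching about 37%, which flags the compound as non-specific, limit read from the data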;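 note: p53-null SaOS-2 cells with luciferase driven by a doxycycline-inducible promoter; compound on cells about two nights before reading with doxycycline added after day one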
An asterisk follows results filed as active; . = no result shown.

SMILES | MDM2 E3 inh | Mdm2-MdmX inh | XBP1 UPR activ | Dynein transport | CHOP UPR activ | Beta2AR agonist | Mdm2-MdmX conf | FLuc counter
Oc1ccc(Nc2nc(-c3ccccc3O)nc3ccccc23)cc1 | . | 54* | 8 | . | 1 | 12 | 24 | .
O=C(CCCc1ccccc1)NCCS(=O)(=O)N1CCN(c2ccc(F)cc2)CC1 | . | -1 | -1 | . | 1 | -11 | . | .
CCN1C(=O)[C@H]2[C@@H](c3ccc(-c4ccc(Cl)c(Cl)c4)cc3)N[C@@](CC(C)C)(C(=O)OC)[C@H]2C1=O | . | 36 | -2 | . | 0 | 1 | . | .
O=c1c2ccccc2[nH]c(=S)n1CCCN1CCN(c2ccccc2)CC1 | . | 80* | -3 | . | 0 | 1 | 43* | 63*
CC(=O)c1ccc(N2CCN(c3ccc4cc(S(=O)(=O)N5CCC(C)CC5)ccc4n3)CC2)cc1 | . | 61* | 22 | . | 14 | 32 | -2 | .
Cc1cc(Sc2nnc(N)s2)c2ccccc2n1 | -13 | 50* | -8 | -0.35 | 13 | 1 | 36 | 15
COc1ccc(-c2cc(-c3ccccc3)c(C#N)c(SCC(=O)O)n2)cc1 | . | 1 | -2 | . | 1 | 17 | . | .
COC(=O)[C@]1(Cc2ccccc2)N[C@H](c2ccc(-c3ccc(Cl)c(Cl)c3)cc2)[C@@H]2C(=O)N(C)C(=O)[C@@H]21 | . | 56* | -1 | . | 2 | -2 | 51* | 82*
CC(C)Cn1c(=O)c(C(=O)Nc2cnccn2)c(O)c2ccccc21 | -10 | 31 | 5 | -0.12 | 2 | 1 | . | .
CCc1ccc(CCC(=O)Nc2sc3c(c2C#N)CCCC3)o1 | 3 | 50* | 15 | -0.68 | 3 | 22 | 68* | 83*
Cc1cnc(=O)[nH]c1SCC(=O)Nc1nccs1 | . | 36 | -4 | . | 1 | -2 | . | .
CCNc1nc(NCC)n2c(SCC(=O)Nc3cccc(Cl)c3)nnc2n1 | . | 11 | 0 | . | -1 | 24 | . | .
O=c1cc(-c2ccc(O)cc2)oc2c1ccc1ccccc12 | . | 42 | -1 | . | 1 | 13 | . | .
O=C(CSc1nc(-c2ccco2)cc(C(F)(F)F)n1)NCCc1ccccc1 | 2 | 73* | -4 | -0.11 | 0 | -12 | 68* | 21
C#CCOCCOCCOCCNc1nc(N2CCN(C(=O)CCCCCCCCCCNC(=O)[C@@H](CCSC)n3cc(CCO)nn3)CC2)nc(N2CCN(C(=O)CCCCCCCCCCNC(=O)[C@H]([C@@H](C)CC)n3cc(CCCCCN)nn3)CC2)n1 | . | 92* | 4 | . | 1 | . | 31 | .
C=CCC[C@H](Cc1ccc(F)cc1)C(=O)OC[C@H](Cc1c[nH]c2ccccc12)NC(=O)[C@H](CC=C)CC(=O)NCCO | . | 33 | 6 | . | 7 | 6 | . | .
CC(C)COCc1ccc(O)c2ncccc12 | -10 | 59* | 11 | 0.14 | 28 | 2 | 44* | 52*
COc1cc(C#Cc2c(-c3cncn3C)n(C)c3ccc(-c4cc(OC)c(OC)c(OC)c4)cc23)cc(OC)c1 | . | 96* | 14 | . | 15 | 16 | 51* | 62*
O=C1N(c2ccccc2C(F)(F)F)O[C@@]1(c1ccccc1)C1CCCC1 | . | 77* | 0 | . | 1 | 10 | 51* | 56*
Cc1sc2ncnc(N3CCC(C(=O)Nc4nc(-c5ccc(F)cc5)cs4)CC3)c2c1C | . | 94* | 0 | . | 6 | 2 | 90* | 60*
Cc1cc(C)c(O)c(-c2cc(C(=O)Nc3ccc(S(=O)(=O)N4CCOCC4)cc3)[nH]n2)c1 | 5 | 69* | 4 | 4 | 11 | 36 | 43* | 40*
NC(=O)c1nsc(C(=O)N(c2ccccc2F)C(C(=O)NCc2ccc(F)cc2)c2ccc(O)cc2)c1N (stereo unspecified) | . | 65* | 0 | . | 3 | 7 | 63* | 81*
O=C(NC(=S)Nc1ccc2c(c1)C(=O)c1ccccc1C2=O)c1ccc(F)cc1 | -6 | 69* | 41* | -0.27 | 15 | . | -69 | .
CS(=O)(=O)c1ccc(Sc2nc3ccccc3s2)c([N+](=O)[O-])c1 | -5 | 23 | -2 | 2.2 | 2 | 2 | . | .
COc1cccc(/C=C2/SC(=S)N(CCCC(=O)Nc3ccc(O)cc3)C2=O)c1 | . | 100* | 0 | . | 38 | -2 | 85* | 3
SMILES | MDM2 E3 inh | Mdm2-MdmX inh | XBP1 UPR activ | Dynein transport | CHOP UPR activ | Beta2AR agonist | Mdm2-MdmX conf | FLuc counter
CC(=O)NC(c1cccs1)c1cc(F)c2cccnc2c1O (stereo unspecified) | . | 63* | -2 | . | -3 | 7 | 67* | 30
COc1cc2c(c(OC)c1OC)-c1ccc(OC)c(=O)cc1C(NC(C)=O)CC2 (stereo unspecified) | . | 60* | 19 | . | -1 | 24 | 58* | 118*
O=C(CSc1nc2ccccc2s1)NCc1cc([N+](=O)[O-])ccc1O | . | 12 | -3 | . | 1 | 2 | . | .
COc1ccc2c(c1)C(C)=CC(C)(C)N2S(=O)(=O)c1ccc(NC(C)=O)cc1 | . | 63* | 18 | . | -2 | 23 | 54* | 89*
Cc1cccc(OCc2occc2C(=O)Nc2cccc(-n3cnnn3)c2)c1 | . | 19 | -5 | . | 1 | -1 | . | .
CC(C)(C)C(=O)Nc1ccc(C(=O)CSc2nnc(C3CC3)n2C2CC2)cc1 | . | -21 | -1 | . | 1 | 2 | . | .
COc1ccc(C(=O)Nc2ccc(-c3nnn(CC(=O)NCc4ccco4)n3)cc2)cc1 | . | 68* | -2 | 0.23 | -1 | -6 | 35 | .
COc1ccccc1P(=O)(Cc1ccccc1)c1ccccc1 (stereo unspecified) | . | 7 | -7 | . | 0 | -2 | . | .
Cc1nn(C(=O)Cn2ccc([N+](=O)[O-])n2)c(C)c1Cl | . | 2 | -8 | . | 1 | -3 | . | .
Cc1ccc(N2C(=O)N3[C@H]4c5ccccc5OC[C@@H]4[C@@H](c4ccccc4)[C@@]3(C)C2=O)cc1 | . | 52* | -4 | . | -1 | 3 | 17 | .
COC(=O)c1[nH]c2c(c1C)C(=O)CC(c1ccccc1)C2 (stereo unspecified) | 9 | 70* | 11 | 0.12 | 0 | 9 | 55* | 89*
C#CCOCCOCCOCCNc1nc(N2CCN(C(=O)CCCCCCCCCCNC(=O)[C@H](CO)n3cc(CCCSC)nn3)CC2)nc(N2CCN(C(=O)CCCCCCCCCCNC(=O)[C@H](CO)n3cc(CCCSC)nn3)CC2)n1 | . | 13 | 0 | . | 4 | 5 | . | .
COc1ccc(S(=O)(=O)N2CCC(C(=O)NN3CCCCC3)CC2)cc1OC | . | -8 | 1 | . | 0 | -1 | . | .
